ChEMBL document CHEMBL2417520, “Synthesis and biological evaluation of amino analogs of Ludartin: potent and selective cytotoxic agents” (Bioorg Med Chem Lett, 2013)

Columns and labels:
A549 [1] = experiment: Cytotoxicity against human A549 cells assessed as cell growth inhibition at 50 uM after 48 hrs by sulphorhodamine B assay; format: functional; settings: A549, 48 h, read-out: GI
Method in brief: (§1)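 Single-concentration screen of analogs at 50 µM for 48 h on overnight-adhered cells maintained in RPMI-1640/10% FBS at 37 °C, 5% CO2. Cells were fixed with ice-cold TCA (60 min) and stained 30 min with 0.4% SRB in 1% acetic acid. Bound dye was dissolved in 10 mM Tris and OD read at 570 nm, expressed as % growth inhibition.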

THP-1 [2] = experiment: Cytotoxicity against human THP1 cells assessed as cell growth inhibition at 50 uM after 48 hrs by sulphorhodamine B assay; format: functional; settings: THP-1, 48 h, read-out: GI; method in brief: as §1
HCT-116 [3] = experiment: Cytotoxicity against human HCT116 cells assessed as cell growth inhibition at 50 uM after 48 hrs by sulphorhodamine B assay; format: functional; settings: HCT-116, 48 h, read-out: GI; method in brief: as §1
PC-3 [4] = experiment: Cytotoxicity against human PC3 cells assessed as cell growth inhibition at 50 uM after 48 hrs by sulphorhodamine B assay; format: functional; settings: PC-3, 48 h, read-out: GI; method in brief: as §1
THP-1 [5] = experiment: Cytotoxicity against human THP1 cells assessed as cell growth inhibition after 48 hrs by sulphorhodamine B assay; format: functional, cell-based; settings: THP-1, 48 h
Method in brief: (§2)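 Cells grown in RPMI-1640 with 10% FBS and penicillin/streptomycin at 37 °C under 5% CO2, then allowed to adhere overnight. Only analogs giving >50% inhibition at 50 µM were retested at 10–100 µM for 48 h. Cells were fixed with cold TCA and stained with 0.4% SRB in 1% acetic acid. Dye was solubilised in 10 mM Tris and read at 570 nm to give IC50.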

HCT-116 [6] = experiment: Cytotoxicity against human HCT116 cells assessed as cell growth inhibition after 48 hrs by sulphorhodamine B assay; format: functional, cell-based; settings: HCT-116, 48 h; method in brief: as §2
A549 [7] = experiment: Cytotoxicity against human A549 cells assessed as cell growth inhibition after 48 hrs by sulphorhodamine B assay; format: functional, cell-based; settings: A549, 48 h; method in brief: as §2
PC-3 [8] = experiment: Cytotoxicity against human PC3 cells assessed as cell growth inhibition after 48 hrs by sulphorhodamine B assay; format: functional, cell-based; settings: PC-3, 48 h; method in brief: as §2
PC-3 [9] = experiment: Ratio of ludartin IC50 to compound IC50 for human PC3 cells; format: functional
A549 [10] = experiment: Ratio of ludartin IC50 to compound IC50 for human A549 cells; format: functional

Compound | inhibition of growth at 50 µM (A549 [1]) [%] | inhibition of growth at 50 µM (THP-1 [2]) [%] | inhibition of growth at 50 µM (HCT-116 [3]) [%] | inhibition of growth at 50 µM (PC-3 [4]) [%] | IC50 (THP-1 [5]) [µM] | IC50 (HCT-116 [6]) [µM] | IC50 (A549 [7]) [µM] | IC50 (PC-3 [8]) [µM] | Ratio IC50 (PC-3 [9]) | Ratio IC50 (A549 [10])
C=CCNC[C@@H]1C(=O)O[C@H]2[C@H]1CCC(C)=C1C[C@H]3O[C@@]3(C)[C@@H]12 | 0 | 39 | 28 | 16 |  |  |  |  |  | 
CC1=C2C[C@H]3O[C@@]3(C)[C@@H]2[C@H]2OC(=O)[C@@H](CN3CCOCC3)[C@@H]2CC1 | 42 | 97 | 58 | 59 | 2.8 |  |  |  |  | 
CCNC[C@@H]1C(=O)O[C@H]2[C@H]1CCC(C)=C1C[C@H]3O[C@@]3(C)[C@@H]12 | 20 | 68 | 36 | 43 | 29 |  |  |  |  | 
CC1=C2C[C@H]3O[C@@]3(C)[C@@H]2[C@H]2OC(=O)[C@@H](CN3CCCCC3)[C@@H]2CC1 | 87 | 93 | 90 | 85 | 3.9 | 4 | 17 | 23 |  | 
CCCNC[C@@H]1C(=O)O[C@H]2[C@H]1CCC(C)=C1C[C@H]3O[C@@]3(C)[C@@H]12 | 39 | 23 | 2 | 17 |  |  |  |  |  | 
CC1=C2C[C@H]3O[C@@]3(C)[C@@H]2[C@H]2OC(=O)[C@@H](Cn3nc4ccccc4n3)[C@@H]2CC1 | 25 | 15 | 13 | 40 |  |  |  |  |  | 
CCCCNC[C@@H]1C(=O)O[C@H]2[C@H]1CCC(C)=C1C[C@H]3O[C@@]3(C)[C@@H]12 | 0 | 28 | 4 | 14 |  |  |  |  |  | 
CC1=C2C[C@H]3O[C@@]3(C)[C@@H]2[C@H]2OC(=O)[C@@H](Cn3ccnc3)[C@@H]2CC1 | 0 | 36 | 42 | 53 |  |  |  |  |  | 
CC1=C2C[C@H]3O[C@@]3(C)[C@@H]2[C@H]2OC(=O)[C@@H](Cn3cncn3)[C@@H]2CC1 | 69 | 83 | 70 | 66 | 15 | 20 | 32 | 35 |  | 
C=C1C(=O)O[C@H]2[C@H]1CCC(C)=C1C[C@H]3O[C@@]3(C)[C@@H]12 [LUDARTIN] | 97 | 98 | 97 | 97 | 3.1 | 6.9 | 7.4 | 7.5 |  | 
CC1=C2C[C@H]3O[C@@]3(C)[C@@H]2[C@H]2OC(=O)[C@@H](Cn3cnc([N+](=O)[O-])c3)[C@@H]2CC1 | 0 | 32 | 30 | 15 |  |  |  |  |  | 
CC1=C2C[C@H]3O[C@@]3(C)[C@@H]2[C@H]2OC(=O)[C@@H](CN3CCCC3)[C@@H]2CC1 | 0 | 67 | 15 | 11 | 26 |  |  |  |  | 
CC1=C2C[C@H]3O[C@@]3(C)[C@@H]2[C@H]2OC(=O)[C@@H](Cn3ncc4ccc([N+](=O)[O-])cc43)[C@@H]2CC1 | 84 | 63 | 86 | 99 | 29 | 17 | 35 | 2.2 | 3 | 
CCN(CC)C[C@@H]1C(=O)O[C@H]2[C@H]1CCC(C)=C1C[C@H]3O[C@@]3(C)[C@@H]12 | 73 | 98 | 95 | 56 | 3.5 | 3.7 | 22 | 32 |  | 
CNC[C@@H]1C(=O)O[C@H]2[C@H]1CCC(C)=C1C[C@H]3O[C@@]3(C)[C@@H]12 | 10 | 25 | 16 | 12 |  |  |  |  |  | 
CC1=C2C[C@H]3O[C@@]3(C)[C@@H]2[C@H]2OC(=O)[C@@H](Cn3ncc4cc([N+](=O)[O-])ccc43)[C@@H]2CC1 | 99 | 72 | 57 | 52 | 31 | 40 | 2.6 | 34 |  | 3
C#CCNC[C@@H]1C(=O)O[C@H]2[C@H]1CCC(C)=C1C[C@H]3O[C@@]3(C)[C@@H]12 | 36 | 40 | 4 | 33 |  |  |  |  |  | 
CC1=C2C[C@H]3O[C@@]3(C)[C@@H]2[C@H]2OC(=O)[C@@H](CNCc3ccc(F)cc3)[C@@H]2CC1 | 16 | 26 | 0 | 64 |  |  |  |  |  | 
